These results are taken from paper PMC2955813 (Cancer prevention research (Philadelphia, Pa.), 2010).

Structures are written as SMILES. Some results are limits rather than exact numbers.

In data set [1] the test system is cGMP hydrolysis in HT-29 cell lysate. Put plainly: IMAP fluorescence polarization PDE assay, cGMP hydrolysis in HT-29 lysate. It counts as biochemical, human. As to conditions: HT-29 cell lysates; concentration not given. A digest of the protocol: (§1)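 HT-29 or FHC cells were lysed in ice-cold 20 mM Tris-acetate, 5 mM Mg acetate, 1 mM EGTA, 0.8% Triton X-100, 50 mM NaF, protease inhibitors, pH 7.4. Lysates were cleared at 10,000g, 10 min, 4°C, and protein measured by BCA. PDE activity was read by IMAP fluorescence polarization, with Fl-cAMP and TAMRA-cGMP as substrates so cAMP and cGMP hydrolysis were measured together.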
In general terms: In fluorescence polarisation assays a small probe gives low polarisation when free and higher when bound to something large.

For data set [2], the system named is HT-29, SW480, and HCT116 human colon cancer cell lines. Nature of the data set: Cell Titer Glo growth assay, colon tumor cell lines. In kind it is cell-based. As to conditions: for effect on colon tumor cell growth: PDE isozyme specific inhibitors; for IC50: Homo sapiens, 72 h, read-out: growth inhibition IC50, range over cell lines; for HT-29 growth inhibition: NSAID panel.

Data set [3] concerns cGMP PDE in HT-29 human colon tumor cell lysates. Put plainly: cGMP PDE scintillation proximity assay in HT-29 lysate. It counts as biochemical. The following applies: HT-29 cell lysates; for IC50: read-out: IC50 cGMP PDE, scintillation proximity assay; for effect on cGMP PDE activity: NSAID panel. Summed up: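 The reaction was stopped with scintillation proximity beads that bind the labeled product, then counted.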
On the technique in general: In a scintillation proximity assay essentially only radioactivity close to the scintillant gives light.

Data set [4] in a line: Plasma levels of sulindac and metabolites. It counts as in vivo. As to conditions: for concentration at 6 h: mouse, plasma, po, 50 mg/kg.
Data set [5] has as its system cyclinD1 and survivin expression in SW480 cells. Nature of the data set: Western blot of cyclin D1 and survivin. It counts as cell-based, human. As to conditions: time-dependent. A digest of the protocol:
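SW480 lysate (ice-cold Tris-acetate/Triton X-100/NaF buffer, pH 7.4, cleared at 10,000g, 4°C) was loaded at 30 μg protein per lane. Proteins were separated by 12% SDS-PAGE and transferred to nitrocellulose, blocked with 5% BSA in TBS/0.05% Tween-20, and probed for cyclin D1 and survivin, with β-actin as loading control.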
(In general: In western blotting, separated proteins are transferred to a membrane and probed.)

For data set [6], the system named is cAMP hydrolysis in HT-29 cell lysate. Nature of the data set: IMAP fluorescence polarization PDE assay, cAMP hydrolysis in HT-29 lysate. In kind it is biochemical, human.
For data set [7], the system named is cGMP PDE activity in lysates from HT-29 tumors established in athymic mice. Put plainly: cGMP PDE in HT-29 tumor homogenates versus normal rat colonic mucosa. In kind it is biochemical, human. The following applies: HT-29 tumor lysate vs normal rat colonic mucosa lysate.
For data set [8], the system named is Tcf/Lef-mediated transcription in HT-29, HCT-116, and SW480 colon cancer cells. Nature of the data set: TOPFlash luciferase reporter assay. It counts as cell-based, human. As to conditions: HT-29, HCT-116, SW480, 24 hours. A digest of the protocol:
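Cells were transiently co-transfected with the TOPFlash luciferase construct and a β-galactosidase expression vector, then treated for 24 h. After lysis, luciferase and β-galactosidase activities were measured, and luciferase was normalized to β-galactosidase.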

Data set [9] concerns intracellular cGMP levels in colon tumor cells. The following applies: cited from earlier work.
The target of data set [10] is T1, Purified ovine COX-2 (Ovis aries, UniProt P79208).
T1 sequence (P79208 17-603): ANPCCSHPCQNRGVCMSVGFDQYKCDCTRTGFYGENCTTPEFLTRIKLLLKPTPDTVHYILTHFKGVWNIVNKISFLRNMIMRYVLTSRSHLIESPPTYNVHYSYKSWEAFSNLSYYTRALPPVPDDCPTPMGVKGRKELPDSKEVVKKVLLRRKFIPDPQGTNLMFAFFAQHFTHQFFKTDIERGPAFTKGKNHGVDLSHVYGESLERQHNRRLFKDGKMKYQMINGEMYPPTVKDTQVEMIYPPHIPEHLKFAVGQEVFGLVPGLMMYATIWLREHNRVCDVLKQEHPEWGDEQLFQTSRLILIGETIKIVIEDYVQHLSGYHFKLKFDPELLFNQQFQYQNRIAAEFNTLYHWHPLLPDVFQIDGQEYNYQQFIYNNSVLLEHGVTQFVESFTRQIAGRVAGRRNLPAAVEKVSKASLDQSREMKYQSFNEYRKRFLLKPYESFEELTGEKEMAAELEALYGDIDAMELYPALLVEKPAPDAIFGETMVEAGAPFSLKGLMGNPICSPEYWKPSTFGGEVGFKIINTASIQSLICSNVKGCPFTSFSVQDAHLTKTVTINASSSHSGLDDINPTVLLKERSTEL
Nature of the data set: COX-2 inhibition, purified enzyme. It counts as biochemical. As to conditions: read-out: IC50 COX-2.

For data set [11], the target named is T2, Purified ovine COX-1 (Ovis aries, UniProt P05979).
T2 sequence (P05979 25-600): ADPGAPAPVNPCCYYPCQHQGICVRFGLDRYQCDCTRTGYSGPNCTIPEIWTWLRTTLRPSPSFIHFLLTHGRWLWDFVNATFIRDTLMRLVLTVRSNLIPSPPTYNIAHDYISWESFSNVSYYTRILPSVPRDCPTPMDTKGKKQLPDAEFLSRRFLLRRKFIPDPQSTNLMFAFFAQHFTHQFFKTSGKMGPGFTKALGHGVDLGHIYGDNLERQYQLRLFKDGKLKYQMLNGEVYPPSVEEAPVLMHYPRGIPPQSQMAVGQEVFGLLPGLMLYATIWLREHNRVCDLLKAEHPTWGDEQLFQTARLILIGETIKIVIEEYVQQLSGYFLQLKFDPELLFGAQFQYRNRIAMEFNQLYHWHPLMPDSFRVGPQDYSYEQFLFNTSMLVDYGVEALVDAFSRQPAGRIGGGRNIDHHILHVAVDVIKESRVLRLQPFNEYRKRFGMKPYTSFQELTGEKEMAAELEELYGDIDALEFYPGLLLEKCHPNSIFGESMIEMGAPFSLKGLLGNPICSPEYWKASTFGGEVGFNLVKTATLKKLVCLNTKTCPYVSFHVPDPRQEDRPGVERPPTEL
Put plainly: COX-1 inhibition, purified enzyme. It counts as biochemical. As to conditions: read-out: IC50 COX-1.

A short description of data set [12]: Tolerance study. It counts as in vivo. The following applies: daily oral gavage for 20 days; no deaths or significant weight loss.
Data set [13] concerns human HT-29 colon tumor xenograft. Put plainly: HT-29 colon tumor xenograft efficacy. It counts as in vivo, male NCr-nu/nu athymic mice. The following applies: 50 mg/kg once daily oral gavage. Summed up: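 Male NCr-nu/nu mice, 5–6 weeks old, were implanted subcutaneously with HT-29 tumor fragments; 10 mice per group, vehicle-treated control. Dosing started at tumor size 75–200 mg: 50 mg/kg oral gavage once daily for 40 days, as a suspension in 0.5% CMC, 0.25% Tween 80 in water. Tumor dimensions and body weight were measured twice weekly; mortality checked daily.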

The test system of data set [14] is HT-29 cells. Nature of the data set: 3H-thymidine incorporation proliferation assay. It counts as cell-based, human. As to conditions: read-out: IC50 Proliferation, 72 hours, tritiated thymidine assay. A digest of the protocol: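 HT-29 cells (>95% viable by trypan blue) were treated for 72 h in total. 1 μCi ³H-thymidine was added at 56 h and incubation continued 16 h at 37°C. DNA was harvested onto filters and uptake counted by scintillation.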

Data set [15] relates to recombinant PDE3. Nature of the data set: Recombinant PDE3 inhibition. It counts as biochemical. As to conditions: recombinant isozyme, cAMP as substrate; data not shown.
Data set [16] has as its target recombinant PDE2 (Homo sapiens, UniProt O00408). Nature of the data set: Recombinant PDE2 inhibition. It counts as biochemical. The following applies: recombinant isozyme, cAMP as substrate; data not shown.
Data set [17] relates to cGMP PDE in FHC lysates. Put plainly: IMAP fluorescence polarization PDE assay, cGMP hydrolysis in FHC lysate. The following applies: FHC lysate compared with HT-29 lysate. It counts as biochemical, human. A digest of the protocol: as §1

Sequence of recombinant PDE2 (O00408 whole entry): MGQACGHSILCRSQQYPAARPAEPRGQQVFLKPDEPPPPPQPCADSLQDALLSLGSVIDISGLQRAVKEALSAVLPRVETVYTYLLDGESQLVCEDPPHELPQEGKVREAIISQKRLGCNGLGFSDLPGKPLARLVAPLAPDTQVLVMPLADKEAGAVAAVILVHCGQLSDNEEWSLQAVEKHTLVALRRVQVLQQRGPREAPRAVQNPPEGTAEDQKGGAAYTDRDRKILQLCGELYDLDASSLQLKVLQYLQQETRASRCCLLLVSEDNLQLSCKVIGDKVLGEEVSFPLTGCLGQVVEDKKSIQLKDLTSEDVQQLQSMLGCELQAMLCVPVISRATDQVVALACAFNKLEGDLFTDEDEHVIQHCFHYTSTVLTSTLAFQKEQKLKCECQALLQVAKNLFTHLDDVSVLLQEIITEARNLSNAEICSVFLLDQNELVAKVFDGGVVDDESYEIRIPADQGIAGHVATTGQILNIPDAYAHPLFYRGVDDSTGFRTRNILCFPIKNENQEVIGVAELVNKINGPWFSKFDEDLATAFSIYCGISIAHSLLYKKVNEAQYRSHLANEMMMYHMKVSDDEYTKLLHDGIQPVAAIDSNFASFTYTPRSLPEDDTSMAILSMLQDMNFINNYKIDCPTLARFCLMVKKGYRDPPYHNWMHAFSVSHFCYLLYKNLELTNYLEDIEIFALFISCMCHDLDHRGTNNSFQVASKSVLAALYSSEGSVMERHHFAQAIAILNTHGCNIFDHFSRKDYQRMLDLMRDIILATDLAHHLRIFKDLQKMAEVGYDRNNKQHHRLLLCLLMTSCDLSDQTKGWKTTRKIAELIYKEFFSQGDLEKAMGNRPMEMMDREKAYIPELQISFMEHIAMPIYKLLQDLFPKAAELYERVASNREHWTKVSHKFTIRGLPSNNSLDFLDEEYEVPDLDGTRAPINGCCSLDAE

Turning to `Cc1[nH]c(=O)c(C#N)cc1-c1ccncc1` [milrinone], in data set [1], the “inhibition of cGMP PDE activity in HT-29 lysate” value (from here on “inhibition of cGMP PDE activity”) was determined as 31%. Moreover, in [2] (HT-29, SW480, HCT116), the “effect on colon tumor cell growth” value is given as “only MY5445 was found to inhibit colon tumor cell growth”.
Turning to `CC1=C(CC(=O)O)c2cc(F)ccc2/C1=C\c1ccc(S(C)(=O)=O)cc1` [Sulindac sulfone, sulindac sulfone], the IC50 in data set [3] was 95.9 µM. In addition, the concentration at 6 h in data set [4] was 8.9 ± 1.2 µM.
With `Clc1cccc(Nc2nnc(-c3ccccc3)c3ccccc23)c1` [MY5445, 1-(3-chloroanilino)-4-phenylphthalazine], the “expression of cyclinD1 and survivin” value in [5] is on record as “significant reduction”. The IC50 in data set [2] was in the range of 8 to 18 µM. In addition, the “effect on cAMP hydrolysis” value in data set [6] is given as “without substantially affecting cAMP hydrolysis”. In addition, the “fold greater potency for tumor cGMP PDE compared to normal tissue” value in data set [7] was “more than 10 fold”. For the same molecule, the Tcf/Lef-mediated transcription entry in [8] was “significant reduction”.
Consider `CCCc1nn(C)c2c(=O)[nH]c(-c3cc(S(=O)(=O)N4CCN(C)CC4)ccc3OCC)nc12` [sildenafil], for which the “inhibition of cGMP PDE activity” value in data set [1] is listed as 42%. Besides, in data set [2] (HT-29, SW480, HCT116), the “effect on colon tumor cell growth” value is given as “did not affect colon tumor cell growth”.
With `C=C[C@@]1(C)CC(=O)[C@]2(O)[C@@]3(C)[C@@H](O)CCC(C)(C)[C@@H]3[C@H](O)[C@H](OC(C)=O)[C@@]2(C)O1` [forskolin], the effect on growth result in data set [2] (HT-29, SW480, HCT116, 72 hours, concentrations up to 100 μM) is “did not significantly affect growth”.
Consider `CCCCC1C(=O)N(c2ccccc2)N(c2ccccc2)C1=O` [phenylbutazone], for which the “effect on cGMP PDE activity” value in data set [3] is listed as “did not affect cGMP PDE activity”. Further, the HT-29 growth inhibition result in data set [2] is given as “low potency”.
Consider `O=C(O)C1CCN(c2nc(NCc3ccc4c(c3)OCO4)c3cc(Cl)ccc3n2)CC1` [E4021], for which, in [9], the “increase in intracellular cGMP levels” value is on record as “unable to induce a significant increase”.
Consider `COc1ccc2c(c1)c(CC(=O)O)c(C)n2C(=O)c1ccc(Cl)cc1` [Indomethacin, indomethacin], for which, in data set [3], the IC50 amounted to 24 µM.
Take `CC(=O)Oc1ccccc1C(=O)O` [aspirin]: the “effect on cGMP PDE activity” value in [3] was “did not affect cGMP PDE activity”. The HT-29 growth inhibition result in [2] was “low potency”.
On the same counts, the results for `CN1C(C(=O)Nc2ccccn2)=C(O)c2ccccc2S1(=O)=O` [piroxicam] are “did not affect cGMP PDE activity” and “low potency”.
Consider `CN1CC(=O)N2[C@H](c3ccc4c(c3)OCO4)c3[nH]c4ccccc4c3C[C@@H]2C1=O` [tadalafil], for which, in data set [2] (HT-29, SW480, HCT116), the “effect on colon tumor cell growth” value was “did not affect colon tumor cell growth”.
Same read-out and setting: for `CCOC(=O)C1=C[C@]2(CC)CCCN3CCc4c(n1c1ccccc41)[C@@H]32` [vinpocetine] the value was “only MY5445 was found to inhibit colon tumor cell growth”.
As for `CCCCCC[C@@H]([C@@H](C)O)n1cnc2c(N)ncnc21` (racemic) [EHNA], the “inhibition of cGMP PDE activity” value in data set [1] is “less than 12%”. For the same molecule, the “effect on colon tumor cell growth” value in data set [2] (HT-29, SW480, HCT116) is “only MY5445 was found to inhibit colon tumor cell growth”.
For `COc1ccc(C2CNC(=O)C2)cc1OC1CCCC1` (stereo not shown) [rolipram], in data set [2] (HT-29, SW480, HCT116), the “effect on colon tumor cell growth” value is “only MY5445 was found to inhibit colon tumor cell growth”.
Regarding `CC1=C(CC(=O)O)c2cc(F)ccc2/C1=C\c1ccc([S+](C)[O-])cc1` (stereo not shown) [Sulindac sulfoxide, sulindac], the IC50 in data set [10] was more than 300 µM; in data set [3], 120 µM; in data set [11] it was more than 300 µM; in data set [14], 224 µM. For the same molecule, in data set [4] (6 hours following a single oral dose of sulindac at 50 mg/kg), the plasma level amounted to 23.1 ± 5.5 µM. The maximum tolerated dosage result in data set [12] is listed as “approximately 50 mg/kg”. Further, the “reduction of tumor growth” value in data set [13] (end of treatment, vs vehicle) is “approximately 55%”. The “effect on body weight” value in data set [13] (not shown) is on record as “without affecting body weight”.
Take `CSc1ccc(/C=C2/C(C)=C(CC(=O)O)c3cc(F)ccc32)cc1` [Sulindac sulfide, sulindac sulfide]: the IC50 in [3] is 19.7 µM; in data set [2], 73 to 85 µM; in [14] it was 33.9 µM. The concentration at 6 h in [4] is 36.7 ± 10.2 µM. Moreover, the “expression of cyclinD1 and survivin” value in data set [5] is given as “significant reduction”. In [15], the “cAMP hydrolysis by PDE3” value was “did not significantly inhibit”. Also, the “effect on cAMP hydrolysis” value in data set [6] is on record as “appreciably higher concentrations were necessary”. Moreover, in data set [16], the “cAMP hydrolysis by PDE2” value is given as “did not significantly inhibit”. Moreover, the Tcf/Lef-mediated transcription result in data set [8] was “significant reduction”. Besides, the “cGMP PDE inhibition in FHC lysate” value in data set [17] is listed as “reduced sensitivity”.
On to `CS(=O)(=O)c1ccc(C2=C(c3ccccc3)C(=O)OC2)cc1` [Rofecoxib, rofecoxib], for which the IC50 in data set [3] is more than 300 µM.
Regarding `Cc1ccc(-c2cc(C(F)(F)F)nn2-c2ccc(S(N)(=O)=O)cc2)cc1` [celecoxib], the “effect on cGMP PDE activity” value in data set [3] is on record as “inhibited cGMP PDE”. In data set [2], the HT-29 growth inhibition entry is recorded as “did inhibit tumor cell growth”.
